Experimental data as given in article PMC2746395 (Journal of medicinal chemistry, 2009).
“Also recorded” adds a separate entry of the source. Each block holds one compound with its values, some of them ahead of it.

Columns and labels:
NET [1] = molecular target: T1, NET (Macaca mulatta, UniProt Q9MYW8); assay: MicroPET imaging in anesthetized rhesus monkeys; assay type: in vivo, rhesus monkey; settings: for Peak ratio of uptake cerebellum to caudate / Peak ratio of uptake midbrain to caudate / Peak ratio of uptake thalamus to caudate: time not stated; for time of peak uptake in all regions of interest: followed by fast washout
NET [2] = settings: cynomolgus monkeys and human; cited from earlier work
[3] = Lipophilicity measurement; assay type: physicochemical; settings: relative to 1
Outline: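 Radiolabeled test compound (~5–10 µCi) was added to 2 mL 1-octanol plus 2 mL 0.02 M sodium phosphate buffer (pH 7.4), vortexed 10 min at room temperature, then centrifuged 5 min. A 0.5 mL sample of each layer was gamma-counted and decay corrected. log P7.4 = log(octanol counts/buffer counts) per replicate; three replicates averaged.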

human SERT (hSERT) = human SERT (hSERT) (Homo sapiens, UniProt P31645); assay: In vitro competition binding vs [3H]citalopram in transfected HEK-293 cells; settings: Ki ratio relative to 1
human NET (hNET) = human NET (hNET) (Homo sapiens, UniProt P23975); assay: In vitro competition binding vs [3H]nisoxetine in transfected HEK-293 cells
NET [4] = molecular target: T1, NET; assay: PET imaging in awake rhesus monkeys; assay type: in vivo, rhesus monkey; settings: for effect of isoflurane anesthesia / awake state on binding kinetics: awake vs anesthetized monkeys
NET [5] = settings: cited from earlier work
NET [6] = settings: rats, 60 min post injection; cited from earlier work
[7] = after injection, baseline, anesthetized
[8] = postinjection, baseline, anesthetized

T1 sequence (Q9MYW8 1-617): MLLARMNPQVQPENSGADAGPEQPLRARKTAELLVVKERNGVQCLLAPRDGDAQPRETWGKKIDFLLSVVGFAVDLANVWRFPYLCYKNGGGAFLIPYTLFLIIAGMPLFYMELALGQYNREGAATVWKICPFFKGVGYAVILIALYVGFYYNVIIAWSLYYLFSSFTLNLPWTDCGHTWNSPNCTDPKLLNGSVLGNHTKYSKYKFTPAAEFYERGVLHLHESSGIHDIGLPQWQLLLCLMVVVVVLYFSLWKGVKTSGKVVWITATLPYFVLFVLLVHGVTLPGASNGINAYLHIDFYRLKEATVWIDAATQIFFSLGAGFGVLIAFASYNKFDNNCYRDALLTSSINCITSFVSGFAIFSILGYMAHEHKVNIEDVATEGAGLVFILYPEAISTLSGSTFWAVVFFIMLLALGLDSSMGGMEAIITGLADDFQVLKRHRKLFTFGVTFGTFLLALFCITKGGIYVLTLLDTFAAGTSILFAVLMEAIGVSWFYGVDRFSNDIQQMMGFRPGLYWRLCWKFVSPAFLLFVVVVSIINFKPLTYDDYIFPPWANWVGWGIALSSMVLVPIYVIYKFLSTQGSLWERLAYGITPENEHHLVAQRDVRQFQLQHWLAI
Sequence of human NET (hNET) (P23975 whole entry): as the sequence (Q9MYW8 1-617) above, with S15N, A19T, V246I, I410V, I427V, G452S, V606I counted along it
Sequence of human SERT (hSERT) (P31645 whole entry): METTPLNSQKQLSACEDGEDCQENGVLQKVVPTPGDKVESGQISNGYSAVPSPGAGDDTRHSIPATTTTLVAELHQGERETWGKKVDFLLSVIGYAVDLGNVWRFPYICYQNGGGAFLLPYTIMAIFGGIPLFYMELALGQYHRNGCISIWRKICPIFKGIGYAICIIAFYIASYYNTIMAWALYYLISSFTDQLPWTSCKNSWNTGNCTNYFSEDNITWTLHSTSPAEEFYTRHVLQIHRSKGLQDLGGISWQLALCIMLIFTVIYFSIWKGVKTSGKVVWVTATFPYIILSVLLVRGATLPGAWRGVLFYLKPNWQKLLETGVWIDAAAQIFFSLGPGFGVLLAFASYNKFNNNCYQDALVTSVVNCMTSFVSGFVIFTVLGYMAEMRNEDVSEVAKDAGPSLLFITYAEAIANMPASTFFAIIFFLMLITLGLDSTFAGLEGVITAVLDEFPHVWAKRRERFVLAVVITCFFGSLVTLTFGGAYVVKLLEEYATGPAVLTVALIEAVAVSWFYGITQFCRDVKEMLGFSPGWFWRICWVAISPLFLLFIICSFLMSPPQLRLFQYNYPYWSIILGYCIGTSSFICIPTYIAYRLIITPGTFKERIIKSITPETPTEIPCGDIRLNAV

SMILES: [18F]CCCOc1ccccc1OC(c1ccccc1)C1CNCCO1 (centres unmarked) [[^18F]3]
Peak ratio of uptake cerebellum to caudate (NET [1]; baseline, anesthetized): 0.95 | Peak ratio of uptake midbrain to caudate (NET [1]; baseline, anesthetized): 1.18 | Peak ratio of uptake thalamus to caudate (NET [1]; baseline, anesthetized): 1.18 | time of peak uptake in all regions of interest (NET [1]; baseline, anesthetized): 15 min

SMILES: [18F]CCOc1ccccc1OC(c1ccccc1)C1CNCCO1 (centres unmarked) [[^18F]2]
Peak ratio of uptake cerebellum to caudate (NET [1]; baseline, anesthetized): 1.05 | Peak ratio of uptake midbrain to caudate (NET [1]; baseline, anesthetized): 1.13 | Peak ratio of uptake thalamus to caudate (NET [1]; baseline, anesthetized): 1.13 | time of peak uptake in all regions of interest (NET [1]; baseline, anesthetized): 15 min

SMILES: [2H]C([2H])([18F])Oc1ccccc1O[C@@H](c1ccccc1)[C@H]1CNCCO1 [(S,S)-[^18F]FMeNER-D2]
thalamus-to-striatum binding ratio (NET [2]): ~ 1.5

increase of log P7.4 on substitution of oxygen by sulfur [3]: 0.43 | times more potent than 1 for the SERT (human SERT (hSERT)): 6.5 times | times more potent than 1 for the NET (human NET (hNET); Ki ratio relative to 1): 3.4 times
SMILES: Cc1ccccc1S[C@@H](c1ccccc1)[C@@H]1CNCCO1 [compound 4, (2S,3S)-2-[α-(2-Methylphenylthio)phenylmethyl]morpholine]

displacement of radioactivity in the caudate in chase study with SERT ligand (NET [1]; (R,S)-citalopram HBr 1.5 mg/kg 40 min after injection): no displacement | time of peak uptake of radioactivity in thalamus and midbrain (NET [1]; [7]): 27.5 to 45 min | washout T1/2, thalamus and midbrain (NET [1]; baseline, anesthetized): ~ 160 min
SMILES: [11CH3]c1ccccc1S[C@@H](c1ccccc1)[C@@H]1CNCCO1 [[^11C]4]
effect of isoflurane anesthesia / awake state on binding kinetics (NET [4]): markedly decreased; also recorded: greatly decreased

SMILES: COc1ccccc1O[C@@H](c1ccccc1)[C@@H]1CNCCO1 [(S,S)-MeNER, reference compound]
NET selectivity DAT/NET (human NET (hNET); ratio of Ki values): >2000

highest ratios of uptake in NET-rich regions to that in caudate (NET [1]; 45 min, anesthetized): 1.30–1.45 | Ratio of uptake pons to caudate (peak) (NET [1]; 45 min, baseline, anesthetized): 1.40 | time of peak uptake of radioactivity in thalamus and pons (NET [1]; [7]): 15.5 to 27.5 min | time to specific binding peak equilibrium (quasi-equilibrium) (NET [1]; after injection, both anesthetized and awake states): less than 1 h | half-time for clearance from peak uptake (T1/2), thalamus and pons (NET [1]; baseline, anesthetized): ~ 105 min | time of peak uptake in caudate (NET [1]; [8]): 18 to 35 min | time of peak uptake in midbrain and cerebellum (NET [1]; [8]): 9.5 to 18.5 min | effect of isoflurane anesthesia / awake state on binding kinetics (NET [4]): not significantly altered | time of peak uptake (NET [4]; both awake and anesthetized monkey studies): 17.5 to 35 min
SMILES: [11CH3]c1ccccc1O[C@@H](c1ccccc1)[C@@H]1CNCCO1 [[^11C]1]

SMILES: [11CH3]Oc1ccccc1O[C@@H](c1ccccc1)[C@@H]1CNCCO1 [(S,S)-[^11C]MeNER]
ratios of uptake in NET-rich brain regions to striatum (NET [5]; 90 min postinjection): 1.4–1.6 | thalamus-to-striatum uptake ratios (NET [5]; cynomolgus monkeys and baboons): 1.4–1.6 | hypothalamus-to-striatum uptake ratio (NET [6]): 2.5
